The text below walks through data of ChEMBL document CHEMBL1144107, “Novel and known constituents from Buddleja species and their activity against leukocyte eicosanoid generation” (J Nat Prod, 1999).

The species entered for data set [1] is Rattus norvegicus. As to the kind of experiment: Inhibition of cyclooxygenase in Wistar rat peritoneal leukocytes at 50 ug/mL. The format is cell-based. In outline:
(§1)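 Peritoneal leukocytes (~85% PMNs) came from male Wistar rats (200-300 g) 16-20 h after ip 6% oyster glycogen and were used at 2.5 × 10^6 cells/mL in complete HBSS. The COX readout was supernatant TXB2 by radioimmunoassay (3H-TXB2 tracer, rabbit antiserum, 4 °C, 18 h).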

Data set [2] concerns the target T1, Polyunsaturated fatty acid 5-lipoxygenase (Rattus norvegicus) (UniProt P12527).
T1 sequence (whole entry): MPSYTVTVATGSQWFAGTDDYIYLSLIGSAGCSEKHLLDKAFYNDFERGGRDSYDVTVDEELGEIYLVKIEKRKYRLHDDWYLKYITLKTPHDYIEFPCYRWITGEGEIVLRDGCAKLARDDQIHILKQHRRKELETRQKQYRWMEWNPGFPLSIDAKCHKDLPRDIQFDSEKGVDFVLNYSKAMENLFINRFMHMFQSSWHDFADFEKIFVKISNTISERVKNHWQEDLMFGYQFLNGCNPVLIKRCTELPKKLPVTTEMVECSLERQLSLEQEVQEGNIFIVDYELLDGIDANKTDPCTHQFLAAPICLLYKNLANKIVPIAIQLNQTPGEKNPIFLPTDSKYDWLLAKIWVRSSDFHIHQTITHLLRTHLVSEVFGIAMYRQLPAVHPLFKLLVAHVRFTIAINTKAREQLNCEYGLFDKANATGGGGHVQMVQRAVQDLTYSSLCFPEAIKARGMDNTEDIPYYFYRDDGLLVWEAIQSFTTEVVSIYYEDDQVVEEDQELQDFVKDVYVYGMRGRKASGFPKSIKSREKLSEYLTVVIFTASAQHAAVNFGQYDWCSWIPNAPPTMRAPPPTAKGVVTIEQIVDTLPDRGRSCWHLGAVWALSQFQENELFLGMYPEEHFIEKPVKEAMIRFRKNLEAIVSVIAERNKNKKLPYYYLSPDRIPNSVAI
As to the kind of experiment: Inhibition of 5-lipoxygenase in Wistar rat peritoneal leukocytes at 50 ug/mL. The format is cell-based. Summed up:
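Leukocytes (~85% PMNs) were elicited in male Wistar rats (200-300 g) with ip 6% oyster glycogen and harvested 16-20 h later. Cells at 2.5 × 10^6/mL in complete HBSS were tested in triplicate, preincubated with the sample (in DMSO, or CHCl3 evaporated) for 10 min at 37 °C, then given A23187 for 10 min. Supernatant LTB4 was measured by RIA (3H-LTB4 tracer, rabbit antiserum, 18 h, 4 °C).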

Data set [3] is described as follows: Inhibition of cyclooxygenase in Wistar rat peritoneal leukocytes. The format is cell-based. Summed up:
as §1

The target in data set [4] is T2, Polyunsaturated fatty acid 5-lipoxygenase (Rattus norvegicus, UniProt P12527).
T2 sequence (P12527 whole entry): T1 sequence (whole entry)
As to the kind of experiment: Inhibition of 5-lipoxygenase in Wistar rat peritoneal leukocytes. The format is cell-based. In outline:
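Male Wistar rat peritoneal leukocytes (~85% PMNs) elicited by ip 6% oyster glycogen, harvested 16-20 h later, and resuspended at 2.5 × 10^6 cells/mL in HBSS with 1.26 mM Ca2+ and 0.9 mM Mg2+. Triplicates were preincubated 10 min at 37 °C with the test agent, then stimulated 10 min with calcium ionophore A23187. Supernatant LTB4 was measured by radioimmunoassay using a 3H-LTB4 tracer and rabbit antiserum (4 °C, 18 h).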

A short description of data set [5]: Cell viability of Wistar rat peritoneal leukocytes by trypan blue exclusion method. To be noted: read-out: Activity. The format is cell-based, Leukocyte.

Structures are written as SMILES.

For the compound `C=C1CCC[C@H](C)C(=O)[C@H](OC(C)=O)[C@@H]2[C@@H]1CC2(C)C`, the inhibition in data set [1] and in data set [2] was 0% throughout.
With `CCC(OC)(c1cccc(OCc2ccc3ccccc3c2)c1)c1nccs1` (centres undefined), the inhibition stood at 0% in data set [1] and 100% in data set [2].
For `CCn1c(=O)ccc2cc(COc3cc(F)cc(C4(OC)CCOCC4)c3)ccc21` the same measures were 47.8% and 100%.
As for `O=C(O)c1ccc(OCCn2ccnc2)cc1`, the inhibition amounted to 89.6% in data set [1] and 0% in data set [2].
Consider `C[C@@H]1O[C@@H](O[C@@H]2[C@@H](O)[C@H](OCCc3ccc(O)c(O)c3)O[C@H](CO)[C@H]2OC(=O)/C=C/c2ccc(O)c(O)c2)[C@H](O)[C@H](O)[C@H]1O`, for which the inhibition in data set [1] and in data set [2] was 0% each time.
As for `C[C@@H]1O[C@@H](O[C@@H]2[C@@H](O)[C@H](OCCc3ccc(O)c(O)c3)O[C@H](CO[C@@H]3OC[C@H](O)[C@H](O)[C@H]3O)[C@H]2OC(=O)/C=C/c2ccc(O)c(O)c2)[C@H](O)[C@H](O)[C@H]1O`, the inhibition in data set [1] and in data set [2] was 0% each time.
For `C=C1CC/C=C(\C)C(=O)C[C@@H]2[C@@H]1CC2(C)C` [BUDDLEDIN C], the figures for the inhibition in data set [1] and in data set [2] were 9.5% and 16.4%, respectively. The 50% inhibitory concentration (IC50) in data set [3] and in data set [4] was greater than 200 µM in each case.
`COc1ccc2c(c1)c(CC(=O)O)c(C)n2C(=O)c1ccc(Cl)cc1`: the inhibition came out at 100% in data set [1] and 0% in data set [2].
For the compound `C[C@H]1O[C@H](O[C@@H]2[C@@H](O)[C@H](OCCc3ccc(O)c(O)c3)O[C@H](CO[C@H]3OCC(O)(CO)[C@@H]3O)[C@H]2OC(=O)/C=C/c2ccc(O)c(O)c2)[C@@H](O)[C@@H](O)[C@@H]1O` (some centres undefined), the inhibition in data set [1] and in data set [2] was 0% each time.
Take `COC(CO[C@@H]1O[C@H](CO)[C@@H](OC(=O)/C=C/c2ccc(O)c(O)c2)[C@H](O[C@@H]2O[C@@H](C)[C@H](O)[C@@H](O)[C@H]2O)[C@H]1O)c1ccc(O)c(O)c1` (some centres undefined): the inhibition in data set [1] and in data set [2] was 0% throughout.
Take `C=C1CC/C=C(\C)C(=O)[C@H](O)[C@@H]2[C@@H]1CC2(C)C` [BUDDLEDIN B]: the inhibition came to 47.9% in data set [1] and 49.3% in data set [2]. Further, the IC50 in data set [3] and in data set [4] was greater than 200 µM each time.
For the compound `C[C@H]1O[C@H](O[C@@H]2[C@@H](O)[C@H](OCCc3ccc(O)c(O)c3)O[C@H](CO[C@H]3O[C@@H](CO)[C@H](O)[C@@H](O)[C@@H]3O)[C@H]2OC(=O)/C=C/c2ccc(O)c(O)c2)[C@@H](O)[C@@H](O)[C@@H]1O`, the inhibition in data set [1] and in data set [2] was 0% each time.
Turning to `COc1ccc(-c2cc(=O)c3c(O)cc(O)cc3o2)cc1` [ACACETIN], the results for the inhibition in data set [1] and in data set [2] were 69.5% and 77.6%, respectively. Moreover, the IC50 was 77.5 µM in data set [3] and 123 µM in data set [4].
On to `C/C1=C\CC(C)(C)/C=C/C(=O)/C(C)=C/CC1`, for which the inhibition in data set [1] and in data set [2] was 0% in each case.
Take `CC(/C=C/C=C(\C)C(=O)O)=C\C=C\C=C(C)\C=C\C=C(/C)C(=O)O[C@H]1O[C@H](CO[C@@H]2O[C@H](CO)[C@@H](O)[C@H](O)[C@H]2O)[C@@H](O)[C@H](O)[C@H]1O` [CROCETIN MONOGENTIBIOSYL ESTER]: the inhibition in data set [1] was 85.1%; in data set [2], 0%. This compound also displayed an IC50 in data set [3] of 28.2 µM.
For `Cc1cc(-c2ccc(/N=N/c3c(S(=O)(=O)O)cc4cc(S(=O)(=O)O)cc(N)c4c3O)c(C)c2)ccc1/N=N/c1c(S(=O)(=O)O)cc2cc(S(=O)(=O)O)cc(N)c2c1O` [TRYPAN BLUE], the viability in data set [5] was determined as 95%.
On to `C=C1CC/C=C(\C)C(=O)[C@H](OC(C)=O)[C@@H]2[C@@H]1CC2(C)C` [BUDDLEDIN A], for which the inhibition in data set [1] is 89.3%; in data set [2], 98%. The values for the concentration for half-maximal inhibition (IC50) in data set [3] and in data set [4] were 13.7 µM and 50.4 µM, respectively.
As to `O=C(/C=C/c1ccc(O)c(O)c1)O[C@H]1[C@H](O)[C@@H](O)[C@H](OCCc2ccc(O)c(O)c2)O[C@@H]1CO`, the inhibition in data set [1] and in data set [2] was 0% each time.

The inhibition is how much of the control response was suppressed. A high value points to strong suppression. Usually IC50 stands for the concentration at which inhibition is half-maximal. Higher therefore signals weaker potency.
